Results on one compound are retold here after ChEMBL document CHEMBL1139450, “Synthesis of a novel nitroimidazole-spermidine derivative as a tumor-targeted hypoxia-selective cytotoxin” (2004).

Test [1] deals with V79. Nature of the test: Cytotoxicity of compound was assessed against suspended V79 cells exposed to 0.1 mM DFMO and 4 uM spermidine under aerobic conditions in clonogenic assay. The class given is functional, Cricetulus griseus. In short, it runs like this: (§1)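 Clonogenic assay in suspended V79 Chinese hamster lung fibroblasts exposed to drug in air (A) or N2 (H). CT50 is the drug concentration (mM) that cuts clonogenicity to 50% of matched controls; mean ± SEM of 4 determinations. Where used, DFMO was given to exponentially growing monolayers in air for 48 h beforehand. Spermidine was added alongside the drug under the same conditions. Student's t-test was run against matched controls.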

The subject of test [2] is V79. Nature of the test: Cytotoxicity of compound was assessed against suspended V79 cells exposed to 0.1 mM DFMO and 4 uM spermidine under hypoxic conditions in clonogenic assay. Format: functional, Cricetulus griseus. A digest of the protocol:
as §1

The subject of test [3] is V79. Briefly: Cytotoxicity of compound was assessed against suspended V79 cells exposed to 1 mM DFMO and 0.5 mM spermidine under aerobic conditions in clonogenic assay. The class given is functional, Cricetulus griseus. In short, it runs like this:
as §1

For test [4], the system named is V79. Nature of the test: Cytotoxicity of compound was assessed against suspended V79 cells exposed to 1 mM DFMO for 48 hr under aerobic conditions in clonogenic assay. The class given is functional, Cricetulus griseus. In short, it runs like this: as §1
In test [5] the test system is V79. Briefly: Cytotoxicity of compound was assessed against suspended V79 cells exposed to 1 mM DFMO for 48 hr under hypoxic conditions in clonogenic assay. Format: functional, Cricetulus griseus. A digest of the protocol:
as §1

Test [6] relates to V79. Nature of the test: Cytotoxicity of compound was assessed against suspended V79 cells exposed to 4 uM spermidine under hypoxic conditions in clonogenic assay. The class given is functional, Cricetulus griseus. A digest of the protocol: as §1
The test system of test [7] is V79. Briefly: Cytotoxicity of compound was assessed against suspended V79 cells treated with 4 uM spermidine under aerobic conditions in clonogenic assay. Format: functional, Cricetulus griseus. In short, it runs like this: as §1
Test [8] relates to V79. Nature of the test: Cytotoxicity of compound was assessed against suspended V79 cells under aerobic conditions in clonogenic assay. Format: functional, Cricetulus griseus. A digest of the protocol: as §1
Test [9] deals with V79. Nature of the test: Cytotoxicity of compound was assessed against suspended V79 cells under hypoxic conditions in clonogenic assay. Format: functional, Cricetulus griseus. In short, it runs like this:
as §1

A short description of test [10]: Ratio of CT50 in aerobic condition to CT50 in hypoxic condition (CT50A/CT50H). The class given is functional. A digest of the protocol: (§2)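 Ratio of aerobic to hypoxic CT50 (CT50A/CT50H, air vs N2) from clonogenic assays in suspended V79 cells; each CT50 is the mean of 4 determinations. Where used, DFMO pretreatment was given to monolayers in air for 48 h. Spermidine was co-administered with the drug under the same conditions.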

The nature of test [11]: Ratio of CT50 in aerobic condition to CT50 in hypoxic condition when V79 cells were exposed to 1 mM DFMO (CT50A/CT50H). The class given is functional. A digest of the protocol:
as §2

Test [12] is described as follows: Ratio of CT50 in aerobic condition to CT50 in hypoxic condition when V79 cells were exposed to 4 uM spermidine (CT50A/CT50H). Format: functional. A digest of the protocol:
as §2

The nature of test [13]: Ratio of CT50 in aerobic condition to CT50 in hypoxic condition when V79 cells were exposed to 4 uM spermidine and 0.1 mM DFMO (CT50A/CT50H). The class given is functional. A digest of the protocol: as §2

In the case of `Cl.Cl.Cl.NCCCCN(CCCN)CC(O)Cn1ccnc1[N+](=O)[O-]` (stereo not drawn), the CT50 with V79 [1] is 1.15 mM; in the test with V79 [2], 0.88 mM; in the test on V79 [3], 0.63 mM; with V79 [4] it was 1.63 mM; in the test on V79 [5] it was 0.74 mM; in the test on V79 [6] it was 1.15 mM. Besides, the CT50 came to 2.64 mM in the test with V79 [7], 2.6 mM in the test on V79 [8] and 1.28 mM in the test with V79 [9]. In addition, the Ratio came out at 2 in [10], 2.2 in [11], 2.3 in test [12] and 1.3 in test [13].
